Our source for the viability, Activity and inhibition values is ChEMBL document CHEMBL3616436, “Synthesis, cytotoxicity and antimicrobial activity of thiourea derivatives incorporating 3-(trifluoromethyl)phenyl moiety” (Eur J Med Chem, 2015).

A short description of data set [1]: Cytotoxicity against human HaCaT cells assessed as cell viability at 16 uM after 24 hrs by MTT assay relative to control. Format: cell-based. Particulars: read-out: Activity. The gist of the method:
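HaCaT keratinocytes, 2.5x10^4 cells/well, in DMEM with 2% FBS, exposed 24 h to 16 µM compound, then 2 h with 0.5 mg/ml MTT; formazan dissolved in 0.04 M HCl/isopropanol, A570; viability as % of untreated control absorbance; three independent experiments in triplicate.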
(Tetrazolium assays rely on reduction of a dye to a coloured formazan, in cell work by metabolically active cells.)

A further data set has as its system HaCaT. The experiment in a line: Cytotoxicity against human HaCaT cells assessed as cell mortality at 16 uM after 24 hrs by LDH release assay relative to control. In kind it is cell-based. An outline of the steps: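 HaCaT cells in DMEM with 2% FBS exposed 24 h to 16 µM compound; LDH released into supernatant measured with commercial kit at 490 nm; % release = (test − untreated low control)/(10% Triton X-100 high control − low control) × 100; three independent experiments in triplicate.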
On the technique in general: LDH in the medium is a marker of cell lysis.

Data set [2] relates to Staphylococcus epidermidis. Kind of data set: Inhibition of biofilm formation in Staphylococcus epidermidis 23/04 at 8 ug/ml after 24 hrs using MTT staining by spectrophotometer analysis. Particulars: 23/04, 24 h. Format: functional.
The subject of data set [3] is Staphylococcus epidermidis. Kind of data set: Inhibition of biofilm formation in Staphylococcus epidermidis ATCC 12228 at 8 ug/ml after 24 hrs using MTT staining by spectrophotometer analysis. Format: functional. Particulars: ATCC 12228, 24 h. An outline of the steps: (§1)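 Methicillin-resistant hospital isolates or ATCC strains of S. epidermidis were grown overnight in tryptone soy broth with 0.5% glucose. Inoculum of 10^7 CFU/mL was mixed 1:1 with compound in TSB-glucose and incubated 24 h at 37 °C. Non-adherent cells were washed off with PBS, and wells were stained with MTT (0.5% in PBS) for 2 h at 37 °C. Stain was solubilized in DMSO/glycine buffer and read at A554. Inhibition is relative to drug-free control; quadruplicates.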

In data set [4] the test system is Staphylococcus epidermidis. Kind of data set: Inhibition of biofilm formation in Staphylococcus epidermidis ATCC 35984 at 8 ug/ml after 24 hrs using MTT staining by spectrophotometer analysis. Format: functional. Particulars: ATCC 35984, 24 h. The gist of the method:
as §1

A word on the inhibition: it is the share of the control response that was lost under treatment. Lower therefore signals little suppression.

`FC(F)(F)c1cccc(NC(=S)Nc2cccc(Br)c2)c1`: the viability at 24 h, 16 µM in data set [1] came to 91%. Moreover, in the data set with HaCaT, the Activity came out at 0%. In data set [2], this molecule registered an inhibition at 8 µg/mL of 70%.
For the molecule `Fc1ccc(NC(=S)Nc2cccc(C(F)(F)F)c2)cc1Cl`, in data set [1], the viability at 24 h, 16 µM came to 89.8%. Also, the Activity with HaCaT was determined as 8%. Moreover, the inhibition at 8 µg/mL in data set [2], in data set [3] and in data set [4] was 40% in each case.
